Laboratory results reported in ChEMBL document CHEMBL5329148, “Visible and NIR light photoactivatable o-hydroxycinnamate system for efficient drug release with fluorescence monitoring” (RSC Med Chem, 2023).
One block for each compound: values may come before it.

What was measured:
[1] = system: MCF7; experiment: Photocytotoxicity in human MCF7 cells assessed as reduction in cell viability preincubated for 1 hr followed by visible light irradiation for 30 mins and measured after 72 hrs by MTT assay; assay type: functional, cell-based; conditions: MCF7, light or radiation study
In short: (§1)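 A549 or MCF7 cells (9000/well, grown 24 h) were given compound in medium with ≤1% DMSO for 1 h at 37 °C in the dark, washed twice and placed in PBS. They were irradiated with 400–700 nm light (11 mW) for 10, 20 or 30 min, then incubated 72 h in the dark. Viability was read by MTT (2 h, 37 °C), with formazan in DMSO at 570 nm. Unirradiated wells served as dark control.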

[2] = (§2) Dark toxicity in human A549 cells assessed as reduction in cell viability incubated for 72 hrs by MTT assay; assay type: cell-based; conditions: A549 cells
In short: (§3)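 Cells seeded at 9000/well in DMEM with 10% FBS, grown 24 h at 37 °C in 5% CO2. Compound in medium with ≤1% DMSO for 1 h at 37 °C in the dark, washed twice with PBS, kept unirradiated, then incubated 72 h in the dark. MTT (5 mg mL-1 stock) added for 2 h at 37 °C, formazan dissolved in DMSO, absorbance read at 570 nm.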

[3] = Dark toxicity in human MCF7 cells assessed as reduction in cell viability incubated for 72 hrs by MTT assay; assay type: cell-based; in short: as §3
[4] = system: A549; experiment: Photocytotoxicity in human A549 cells assessed as reduction in cell viability preincubated for 1 hr followed by visible light irradiation for 30 mins and measured after 72 hrs by MTT assay; assay type: functional, cell-based; conditions: for IC50: A549, light or radiation study; in short: as §1
[5] = system: A549; experiment: Photocytotoxicity in human A549 cells assessed as reduction in cell viability preincubated for 1 hr followed by two-photon NIR light irradiation for 10 mins and measured after 72 hrs by MTT assay; conditions: A549, light or radiation study
[6] = system: A549; experiment: Induction of mitochondrial membrane depolarization in human A549 cells after 30 mins by JC-1 dye staining based FACS analysis (reference value: 5.3 +/- 1.1 %); assay type: functional; conditions: 0.5 h
[7] = Drug release in 1: 9 DMSO/PBS at pH 4 at 50 uM under visible light irradiation upto 20 mins by emission spectroscopy; assay type: ADME; conditions: buffer, pH 4, 20 min
In short: (§4)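 Drug release was measured across pH 4–9. Solutions of 50 µM in 1:9 DMSO/buffer were irradiated with 400–700 nm light (11 mW) at 2 cm and 25 °C, in 2-min steps over 0–20 min. Release was taken from coumarin reporter emission (ex 385 nm, em 475 nm). A dark control received no light.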

[8] = Lipophilicity, logP of compound in n-Octanol/water; assay type: physicochemical
[9] = system: A549; experiment: Photo-induced drug release in human A549 cells assessed as increase in blue fluorescence at 10 uM incubated for 1 hr prior to PBS washout followed by visible light irradiation for 2 mins and further incubated for 10 mins by fluorescence imaging analysis; assay type: ADME, cell-based; conditions: a549, 1 h
In short: (§5)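 A549 cells (2 × 10^5/well, seeded a day before) received 10 µM compound for 1 h at 37 °C in the dark and were washed with cold PBS. They were irradiated with 400–700 nm light (11 mW) for 0, 2, 5, 10, 15, 20 or 30 min, then held 10 min. Blue-channel fluorescence was imaged and given as the mean of 30 cells, fitted to an exponential.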

[10] = Drug release in 1: 9 DMSO/PBS at pH 9 at 50 uM under visible light irradiation upto 20 mins by emission spectroscopy; assay type: ADME; conditions: buffer, pH 9, 20 min; in short: as §4
[11] = system: A549; experiment: Induction of mitochondrial membrane depolarization in human A549 cells after 1 hr by JC-1 dye staining based FACS analysis (reference value: 5.3 +/- 1.1 %); assay type: functional
[12] = Drug release in 1: 9 DMSO/PBS at pH 7 at 50 uM under visible light irradiation upto 20 mins by emission spectroscopy; assay type: ADME; conditions: buffer, pH 7, 20 min; in short: as §4
[13] = system: A549; experiment: as §2; assay type: cell-based; conditions: a549, 72 h, time 72 hrs; in short: as §3
[14] = Drug localization in human A549 cells mitochondria at 10 uM incubated for 1 hr prior to PBS washout followed by visible light irradiation for 10 mins by inverted fluorescence microscopy analysis; assay type: ADME; conditions: a549, 1 h
In short: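 A549 cells were loaded with 10 µM compound in complete DMEM for 1 h at 37 °C, washed, and irradiated in PBS with 400–700 nm light (11 mW) for 10 min. Mito Red (100 nM, 15 min) was added before a PBS wash. Coumarin signal was imaged at ex/em 350/460 nm and Mito Red at 550/580 nm. Overlap was taken from a scatter plot as Pearson's correlation coefficient.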

[15] = system: A549; experiment: Photocytotoxicity in human A549 cells assessed as reduction in cell viability at 5 uM preincubated for 1 hr followed by visible light irradiation upto 30 mins and measured after 72 hrs by MTT assay; assay type: functional, cell-based; conditions: time 73.5 hrs, TDE = time-dependent effect; in short: as §1
[16] = system: A549; experiment: Photo-induced drug release in human A549 cells assessed as increase in blue fluorescence at 10 uM incubated for 1 hr prior to PBS washout followed by visible light irradiation and further incubated for 10 mins by fluorescence imaging analysis; assay type: ADME, cell-based; conditions: a549, 1 h, TDE = time-dependent effect; in short: as §5
[17] = system: A549; experiment: Dark toxicity in human A549 cells assessed as reduction in cell viability upto 20 uM incubated for 72 hrs by MTT assay; assay type: cell-based; conditions: a549, 72 h; in short: as §3
[18] = Drug uptake in human A549 cells at 10 uM incubated for 1 hr by FACS analysis; assay type: ADME, cell-based; conditions: a549, 1 h
In short: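 A549 cells (1.5 × 10^5/well) were washed and given 10 µM compound in medium with 1% DMSO for 0, 0.5, 1 or 2 h at 37 °C. They were irradiated in PBS with visible light (400–700 nm, 11 mW) for 10 min, then trypsinized and resuspended in HBSS. Blue coumarin fluorescence was read by flow cytometry on about 10000 cells.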

[19] = system: A549; experiment: Photocytotoxicity in human A549 cells assessed as reduction in cell viability at 10 uM preincubated for 1 hr followed by two-photon NIR light irradiation for 20 mins and measured after 72 hrs by MTT assay; assay type: functional; conditions: time 4400 min, 73.33 h
In short: (§6)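 A549 cells (9000/well) were treated with compound for 1 h at 37 °C in the dark, then moved to PBS. They were irradiated with a two-photon femtosecond laser (800 nm, 50 mW) for 0, 5, 10, 15 or 20 min, then incubated 72 h in the dark in medium. Viability was read by MTT over 2 h, with formazan in DMSO at 570 nm. Unirradiated wells served as dark control.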

[20] = system: A549; experiment: Photocytotoxicity in human A549 cells assessed as reduction in cell viability at 10 uM preincubated for 1 hr followed by two-photon NIR light irradiation for 10 mins and measured after 72 hrs by MTT assay; assay type: functional; conditions: time 4390 min, 73.17 h; in short: as §6
[21] = system: A549; experiment: Photocytotoxicity in human A549 cells assessed as reduction in cell viability at 10 uM preincubated for 1 hr followed by two-photon NIR light irradiation for 5 mins and measured after 72 hrs by MTT assay; assay type: functional; conditions: time 4385 min, 73.08 h; in short: as §6

SMILES: Nc1ccn([C@@H]2O[C@H](CO)[C@@H](O)C2(F)F)c(=O)n1 [GEMCITABINE]
- IC50 [1]: 1.36 µM
- IC50 at 72 h [2]: 0.75 µM
- IC50 at 72 h [3]: 1.46 µM
- IC50 [4]: 0.65 µM
- IC50 [5]: 0.8 µM

- Drug metabolism [7]: Active
- logP [8]: 2.1
- Drug metabolism [9]: Metabolite_Detected
- Drug metabolism [10]: Active
- Drug metabolism [12]: Active
- Drug uptake [14]: Active
- Drug metabolism [16]: Tde
- Drug uptake [18]: Active
SMILES: CCN(CC)c1ccc(/C=C/C(=O)OC[C@H]2O[C@@H](n3ccc(N)nc3=O)C(F)(F)[C@@H]2O)c(O)c1
- Activity [6]: 13.9%
- IC50 [1]: 5.45 µM
- Activity [11]: 82.3%
- Activity [13]: Non-Toxic
- Activity [15]: Tde
- IC50 [4]: 5.05 µM
- Activity ([4]; time 73.5 hrs): Dose-Dependent Effect
- IC50 [5]: 12.5 µM
- Activity [17]: Non-Toxic
- Activity [19]: 57%
- Activity [20]: 47%
- Activity [21]: 35%
